Source: ChEMBL document CHEMBL1124363, “Photoaffinity, biotinyl, and iodo analogues as probes for vasotocin receptors” (1989)
Where a SMILES comes first, the peptide text is derived from it. Bridges are numbered along the chain shown (N, C = ends). [ ]: non-standard residue; d: D form. The star is where a group is joined. Biotin = O=C1N[C@H]2[C@H](CS[C@H]2CCCCC(=O)*)N1; Phe(4-NH2) = Nc1ccc(C[C@H](N)C(=O)O)cc1; Mpa = O=C(O)CCS

Legend:
[1] = Effective concentration of compound for half-maximal response in hydroosmotic toad bladder assay; assay type: functional; details: Amphibia; read-out: ED50 (the source's name)
In short: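 Toad hemibladders filled with Ringer's fluid diluted to half-strength with distilled water. Net osmotic water flux across the bladder wall measured gravimetrically by the Bentley method. ED-50 taken as the concentration giving a half-maximal water flow response.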

Rattus norvegicus [2] = species on record: Rattus norvegicus; assay: Antidiuretic activity of compound was assayed on water-loaded rats; assay type: functional, Urine
Rattus norvegicus [3] = assay: Pressor activity of compound was assayed on urethane-anesthetized, phenoxybenzamine-treated rats; assay type: functional; parameters: unit not given here

EC50 [1] [nM] | Compound | Antidiuretic activity (Rattus norvegicus [2]) [U/mg] | Pressor activity (Rattus norvegicus [3])
2.1 | CC[C@H](C)[C@@H]1NC(=O)[C@H](Cc2ccccc2)NC(=O)[C@@H](N)CSSC[C@@H](C(=O)N2CCC[C@H]2C(=O)N[C@@H](CCCN=C(N)N)C(=O)N[C@@H](Cc2ccc(O)cc2)C(N)=O)NC(=O)[C@H](CC(N)=O)NC(=O)[C@H](CCC(N)=O)NC1=O (HELM PEPTIDE1{C.F.I.Q.N.C.P.R.Y.[am]}$PEPTIDE1,PEPTIDE1,1:R3-6:R3$$$V2.0) | 2.8 | 0
2.5 | CC[C@H](C)[C@@H]1NC(=O)[C@H](Cc2ccccc2)NC(=O)[C@@H](N)CSSC[C@@H](C(=O)N2CCC[C@H]2C(=O)N[C@@H](CCCN=C(N)N)C(=O)N[C@@H](Cc2ccc(O)c(I)c2)C(N)=O)NC(=O)[C@H](CC(N)=O)NC(=O)[C@H](CCC(N)=O)NC1=O (HELM PEPTIDE1{C.F.I.Q.N.C.P.R.[O=C([C@H](Cc1ccc(O)c(I)c1)N[*:1])[*:2]].[am]}$PEPTIDE1,PEPTIDE1,1:R3-6:R3$$$V2.0) | 0.41 | –
12 | CC[C@H](C)[C@@H]1NC(=O)[C@H](Cc2ccc(O)cc2)NC(=O)CCSSC[C@@H](C(=O)N2CCC[C@H]2C(=O)N[C@@H](CCCN=C(N)N)C(=O)N[C@@H](Cc2ccc(NC(=O)CCCC[C@@H]3SC[C@@H]4NC(=O)N[C@@H]43)cc2)C(N)=O)NC(=O)[C@H](CC(N)=O)NC(=O)[C@H](CCC(N)=O)NC1=O ([Mpa]YIQNCPR[Phe(4-NH2)](Biotin)-NH2; disulfide 1-6) | 23 | –
0.49 | CC[C@H](C)[C@@H]1NC(=O)[C@H](Cc2ccc(O)cc2)NC(=O)[C@@H](N)CSSC[C@@H](C(=O)N2CCC[C@H]2C(=O)N[C@@H](CCCN=C(N)N)C(=O)N[C@@H](Cc2ccc(O)cc2)C(N)=O)NC(=O)[C@H](CC(N)=O)NC(=O)[C@H](CCC(N)=O)NC1=O (HELM PEPTIDE1{C.Y.I.Q.N.C.P.R.Y.[am]}$PEPTIDE1,PEPTIDE1,1:R3-6:R3$$$V2.0) | 25 | 0

Compound | EC50 [1] [nM] | Antidiuretic activity (Rattus norvegicus [2]) [U/mg] | Pressor activity (Rattus norvegicus [3])
CC[C@H](C)[C@@H]1NC(=O)[C@H](Cc2ccc(O)cc2)NC(=O)CCSSC[C@@H](C(=O)N2CCC[C@H]2C(=O)N[C@@H](CCCN=C(N)N)C(=O)N[C@@H](Cc2ccc(N=[N+]=[N-])cc2)C(N)=O)NC(=O)[C@H](CC(N)=O)NC(=O)[C@H](CCC(N)=O)NC1=O (HELM PEPTIDE1{[O=C(CCS[*:3])[*:2]].Y.I.Q.N.C.P.R.[[N-]=[N+]=Nc1ccc(C[C@H](N[*:1])C(=O)[*:2])cc1].[am]}$PEPTIDE1,PEPTIDE1,1:R3-6:R3$$$V2.0) | 0.09 | 40 | –
CC[C@H](C)[C@@H]1NC(=O)[C@H](Cc2ccc(O)cc2)NC(=O)[C@@H](N)CSSC[C@@H](C(=O)N2CCC[C@H]2C(=O)N[C@@H](CCCN=C(N)N)C(=O)NCC(N)=O)NC(=O)[C@H](CC(N)=O)NC(=O)[C@H](CCC(N)=O)NC1=O [VASOTOCIN] (HELM PEPTIDE1{C.Y.I.Q.N.C.P.R.G.[am]}$PEPTIDE1,PEPTIDE1,1:R3-6:R3$$$V2.0) | 0.022 | 231 | 160
CC[C@H](C)[C@@H]1NC(=O)[C@H](Cc2ccc(O)cc2)NC(=O)CCSSC[C@@H](C(=O)N2CCC[C@H]2C(=O)N[C@@H](CCCN=C(N)N)C(=O)N[C@@H](Cc2ccc(N)cc2)C(N)=O)NC(=O)[C@H](CC(N)=O)NC(=O)[C@H](CCC(N)=O)NC1=O (HELM PEPTIDE1{[O=C(CCS[*:3])[*:2]].Y.I.Q.N.C.P.R.[Nc1ccc(C[C@H](N[*:1])C(=O)[*:2])cc1].[am]}$PEPTIDE1,PEPTIDE1,1:R3-6:R3$$$V2.0) | 0.13 | 66 | 0
